An excerpt weighted towards active compounds, which were near 2.7% of everything screened.
ARFGAP1 inh: inhibitors of rat ARFGAP1 | inhibition, % at 16.5 µM | AID 651572 | Arfgap1-stimulated ARF1 GTP hydrolysis, GDP FP detection | 360,000 tested, 0.26% active;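 active = inhibition above a per-plate limit, mean inhibition of low control wells plus 3 SD, cut at about 25% in these data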;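 note: 0% = DMSO wells with enzyme and 100% = wells lacking Arfgap1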
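Material: rat Arfgap1 catalytic domain, aa 1-136; also added: human ARF1(Δ1-17)-GTP substrate; compound dosing: one concentration, 16.5 µM, DMSO 1.26%; incubation: GTP hydrolysis reaction 2 h at 25 °C; measured by: Tracer-displacement fluorescence polarization with EDTA stop, 620/688 nm; evaluation: % inhibition from polarization; repeats: one replicate per compound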
ASAP1 GAP inh: ASAP1 ArfGAP inhibition; ASAP1-stimulated ARF1 GTP hydrolysis, GDP FP detection; inhibition, % at 16.5 µM; 360,000 tested, 0.19% active; Q9ULH1; in the data active = inhibition above about 25%;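 note: 0% = vehicle with enzyme and substrate and 100% = no enzyme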
NR1D1 modulator: modulators of human Rev-erb alpha DNA binding; P20393; Rev-erbα–FITC-DNA binding, fluorescence polarization, 90 min; activity, % at 10 µM; 370,000 tested, 0.79% active;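 active = activity above about 14%, limit read from the data; passing the limit was not always enough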;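 note: 0% = DMSO wells with 35 nM protein and 100% = DMSO wells with 750 nM protein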
Target sequence (P20393 whole entry, looked up): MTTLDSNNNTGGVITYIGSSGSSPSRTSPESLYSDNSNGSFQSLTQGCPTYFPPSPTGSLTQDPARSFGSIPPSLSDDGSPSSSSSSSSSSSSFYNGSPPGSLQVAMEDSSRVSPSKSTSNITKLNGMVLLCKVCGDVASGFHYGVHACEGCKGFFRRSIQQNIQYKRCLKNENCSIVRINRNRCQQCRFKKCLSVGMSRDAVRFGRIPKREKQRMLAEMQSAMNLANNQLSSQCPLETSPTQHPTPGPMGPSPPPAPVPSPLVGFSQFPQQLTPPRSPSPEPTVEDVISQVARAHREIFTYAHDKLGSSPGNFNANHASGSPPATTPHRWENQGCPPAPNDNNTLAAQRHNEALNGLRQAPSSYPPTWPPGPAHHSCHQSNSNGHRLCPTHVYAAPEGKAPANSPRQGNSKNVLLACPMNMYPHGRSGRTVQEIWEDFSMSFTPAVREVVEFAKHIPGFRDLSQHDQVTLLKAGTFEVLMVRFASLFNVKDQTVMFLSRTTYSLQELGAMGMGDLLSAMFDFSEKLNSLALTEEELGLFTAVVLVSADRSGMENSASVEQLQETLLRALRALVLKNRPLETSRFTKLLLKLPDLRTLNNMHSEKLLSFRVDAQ
bovine MsrA act: activates bovine MsrA enzyme. 360,000 tested, 0.3% active. purified bovine MsrA, absorbance read-out. activation, % at 10.6 µM. AID 602163; in the data active = activation above about 7.5%;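 note: 0% = vehicle and 100% = reference activator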
MsrA inh: bovine MsrA inhibition; AID 651718; 360,000 tested, 0.75% active; purified bovine MsrA, absorbance read-out; inhibition, % at 15.5 µM;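 note: 0% = vehicle wells with enzyme and 100% = reference inhibitor wells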
sPLA2-III inh: Blocks human group III sPLA2 activity | 370,000 tested, 0.56% active | Q9NZ20 | inhibition, % at 12.2 µM | QFRET BODIPY PC-A2 liposome hydrolysis, fluorescence;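 active = inhibition above mean plus 3 SD of compounds lying within the high and low control bounds, cut at about 19% in these data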;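 note: 0% = median of test compound wells and 100% = no enzyme DMSO wells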
MsrA act confirm: confirmation of bovine methionine sulfoxide reductase A activators | shares compounds with bovine MsrA act | purified bovine MsrA, absorbance read-out | activation, % at 10.6 µM | 1,000 tested, 12% active | AID 602270; in the data active = activation above about 4%;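 note: enzyme coupled to thioredoxin and thioredoxin reductase with NADPH; 0% = vehicle wells and 100% = reference activator wells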
ASAP1 inh confirm: ASAP1 inhibition confirmed | inhibition, % at 16.5 µM | AID 624431 | ASAP1-stimulated Arf1 GTPase, GDP fluorescence polarization | 620 tested, 37% active | shares compounds with ASAP1 GAP inh;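 active = mean inhibition over triplicates exceeds the hit threshold derived for the earlier primary screening run, cut at about 25% in these data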
MsrA conf: bovine MsrA inhibition, confirmed; shares compounds with MsrA inh; purified bovine MsrA, absorbance read-out; inhibition, % at 15.5 µM; 2,300 tested, 41% active; AID 651822;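 note: coupled to thioredoxin reductase with NADPH and selenocystamine and DMSO as substrate; 0% = vehicle only and 100% = full effect of reference inhibitor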
The depositor's hits bear a star; nt = not tested or not shown. Cut-off read from the data, not from the text of the source, unless noted: active = inhibition above about 4.5%; inactive = the rest.

SMILES	ARFGAP1 inh	ASAP1 GAP inh	NR1D1 modulator	bovine MsrA act	MsrA inh	sPLA2-III inh	MsrA act confirm	others
COc1cc2c(cc1OC)-c1cc(Nc3ccccc3C)nc(=O)n1CC2	-8	-13	0	-2	3	5	nt
O=C(NCCNC(=O)c1ccc(-c2ccc(Cl)c(Cl)c2)o1)c1cnccn1	-7	-6	5	10*	1	-1	0
OC(c1ccc(F)c(F)c1)c1nc(-c2ccc3ccccc3c2)cs1 (centres undefined)	20	13	-4	9.2*	-1	-14	1
CC(=O)NNC(=S)NC(=O)c1ccccc1	2	-4	-2	8.3*	2	5	0
Cc1nnc(C)n1N=Cc1ccc(Cl)c([N+](=O)[O-])c1	nt	nt	-6	nt	nt	6	nt
CN(C)S(=O)(=O)N1C(=O)c2ccccc2C1=O	-12	-6	-5	-3	1	7	nt
Cc1ccc(/C=N/Nc2nncn2N)cc1	3	15	-1	8.5*	0	-4	-1
CCN(CC)S(=O)(=O)c1ccc(N/N=C(\C)c2ccc3c(c2)OCO3)c([N+](=O)[O-])c1	8	-18	-1	-4	-1	-6	nt
COc1ccc(NC(=O)/C(=C/c2cccs2)NC(=O)c2ccco2)cc1	11	8	6	-9	2	-7	nt
CCOC(=O)CSc1nc2cc3c(cc2cc1C)OCO3	6	-2	-2	-1	1	4	nt
Cc1cc(N2CCOCC2)ccc1/C=C1\NC(=O)N(CC(=O)Nc2ccc(F)cc2)C1=O	0	2	-3	-3	5.6*	0	nt	MsrA conf=1
Cc1cc(NS(=O)(=O)c2ccc(NC(=O)CCCC(=O)O)cc2)nc(C)n1	3	4	4	8.2*	0	0	0
O=C1C=C(Nc2cccnc2)c2ccccc2C1=O	-7	26*	-5	-2	0	-2	nt	ASAP1 inh confirm=12
S=c1[nH]nc(-c2ccccc2)n1/N=C/c1ccc(-c2ccccc2Cl)o1	-9	1	-10	-3	1	-7	nt
CN1[C@@H](Cc2ccccc2)COc2cc(N3CCCC3)ccc2S1(=O)=O	nt	nt	9	nt	nt	-3	nt
COC(=O)CNC(=O)c1ccccc1	-5	1	-4	-1	0	6	nt
O=C(COc1ccc(Cl)cc1)Nc1cccc(-c2ccc3nncn3n2)c1	7	4	-3	15*	2	8	-4
O=C(NCCN1CCCCC1)c1ccc2c(c1)OCCO2	12	12	-2	10*	-1	6	-2
CC1CCN(C2=NC(=O)/C(=C/c3ccccc3F)S2)CC1	-2	-2	10	-3	5.4*	5	nt	MsrA conf=4
CCOC(=O)Cn1nc(C)c(NC(=O)COc2ccccc2)c1C	-5	-13	3	8.0*	-1	-2	2
O=C(Cn1ncc2c1-c1ccccc1OC2)N(Cc1ccco1)C1CCCCC1	6	5	9	7.7*	-1	-14	-1
O=S(=O)(Nc1cc(Sc2ncn[nH]2)c(O)c2ccccc12)c1ccccc1	5	25*	-4	14*	63*	-13	1	MsrA conf=0
CCN1/C(=C/C=C/c2sc3ccccc3[n+]2CC)Sc2ccccc21	nt	nt	nt	-7	nt	nt	nt
O=C(NCCc1ccncc1)Nc1ccc(Cl)cc1	0	3	2	0	0	4	nt
O=C(OCc1nnc(-c2ccccc2)o1)c1ccc([N+](=O)[O-])s1	5	-4	0	18*	9.3*	6	24*	MsrA conf=7.2*
SMILES	ARFGAP1 inh	ASAP1 GAP inh	NR1D1 modulator	bovine MsrA act	MsrA inh	sPLA2-III inh	MsrA act confirm	others
CC(C)C[C@H]1COc2cc(Br)ccc2S(=O)(=O)N1Cc1cn(Cc2ccc(C(F)(F)F)cc2)nn1	nt	nt	-1	nt	nt	10	nt
Cc1ccccc1NC1=C/C(=N\S(=O)(=O)c2cccs2)c2ccccc2C1=O	18	25*	-5	-6	16*	-11	nt	ASAP1 inh confirm=6;MsrA conf=29*
COc1ccc2oc(C(=O)OCC(=O)N3CCC(C)CC3)c(C)c2c1	15	27*	-6	-5	1	0	nt	ASAP1 inh confirm=15
COc1ccc(S[C@]2(C(=O)N3CCN(c4ncccn4)CC3)CC(=O)N(C(=O)c3ccccc3)[C@@H]2c2ccc(OC)cc2)cc1	nt	nt	6	nt	nt	1	nt
COc1ccc(NC(=O)N(C)C[C@H]2OCCCC[C@@H](C)Oc3ccc(NC(=O)c4ccccc4)cc3C(=O)N([C@H](C)CO)C[C@@H]2C)cc1	2	6	-1	11*	0	3	-2
O=C(NC1CCCCN(Cc2ccc(Cl)cc2)C1=O)c1ccccc1-c1ccc(Cl)c(Cl)c1 (centres undefined)	nt	nt	7	nt	nt	-3	nt
Cc1ccc(NS(=O)(=O)c2ccc3c(c2)C(=O)c2ccccc2C3=O)c(C)c1	12	0	1	12*	10*	-9	5.8*	MsrA conf=32*
O=C(NCCc1csc(-c2ccccc2)n1)c1c(F)cccc1F	2	-2	-6	-1	1	9	nt
CC[C@H]1CN2CCc3cc(OC)c(OC)cc3C2C[C@@H]1CC1NCCc2cc(OC)c(OC)cc21 (some centres undefined)	nt	nt	3	nt	nt	nt	nt
COc1ccc(S(=O)(=O)/N=C2\C=C(Nc3ccc(O)cc3)C(=O)c3ccccc32)cc1	20	38*	-4	6	35*	-39	nt	ASAP1 inh confirm=25*;MsrA conf=33*
CC1OC2CC(=O)OC2C2=C1C(=O)c1c(O)cccc1C2=O (centres undefined)	0	37*	-14	17*	8.5*	7	11*	ASAP1 inh confirm=13;MsrA conf=6.8*
CC(=O)Nc1cccc(-c2csc(C(O)c3ccccc3)n2)c1 (centres undefined)	-8	3	-7	-2	0	6	nt
CC(C)(C)OC(=O)NCc1cc2c(cc1/C=C/S(=O)(=O)NCc1ccc(F)cc1)OCO2	nt	nt	3	nt	nt	9	nt
CC1(C)C2CC[C@]3(C)C(C(=O)C=C4[C@@H]5C[C@@](C)(C(=O)O)CC[C@]5(C)CC[C@]43C)[C@@]2(C)CC[C@@H]1OC(=O)CCC(=O)O (some centres undefined)	nt	nt	1	nt	nt	nt	nt
CN(C)S(=O)(=O)c1cccc(NC(=S)NC(=O)c2ccco2)c1	0	2	2	11*	0	8	-4
COc1ccc(/C=N/Nc2nccnc2Cl)cc1	4	5	-2	-5	4.7*	5	nt	MsrA conf=2
O=[N+]([O-])c1ccc(-[n+]2nc(-c3ccccc3)nn2-c2ccccc2)cc1	-5	-14	8	7.8*	26*	-7	4.8*	MsrA conf=25*
C[n+]1c(-c2ccccc2)cc2c(=Cc3ccc([N+](=O)[O-])cc3)c3ccccc3n21	10	2	-3	20*	11*	16	17*	MsrA conf=0
COc1ccccc1N1CCN(C2C(=O)Nc3ccccc3-n3nnnc32)CC1 (centres undefined)	15	-1	3	nt	1	7	nt
